# Laboratory results taken from PMC11966289 (ACS Omega, 2025).
# How the values were obtained:
# [1] = tested on: P. falciparum (D6 strain); test: In vitro antiplasmodial activity; format: cell-based; conditions: Plasmodium falciparum, D6, 72 h, read-out: P. falciparum (D6 strain) IC50
# [2] = tested on: P. falciparum (W2 strain); test: In vitro antiplasmodial activity; format: cell-based; conditions: Plasmodium falciparum, W2, 72 h, read-out: P. falciparum (W2 strain) IC50
# How it was run: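 Infected erythrocytes (2% hematocrit, 2% parasitemia) in RPMI 1640 with 60 μg/mL amikacin and 10% human serum, exposed to serially diluted test compound under 90% N2/5% CO2/5% O2 at 37 °C for 72 h. Parasite LDH measured with Malstat reagent (30 min, room temperature), then NBT/PES (1 h, dark), stopped with 5% acetic acid, absorbance 650 nm. Triplicates; chloroquine/artemisinin and DMSO controls; IC50 from dose–response.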
# [3] = In vitro cytotoxicity, Neutral Red assay; format: cell-based; conditions: African green monkey, Vero cells
# [4] = tested on: P. berghei; test: In vivo antiplasmodial evaluation in the P. berghei-mouse malaria model; design: species or system P. berghei (Swiss Webster Hsd:ND4 mice); conditions: 33.3 mg/kg × 3 days, oral gavage, mice
Structure (SMILES),IC50 [1] [nM],IC50 [2] [nM],IC50 at 48 h [3] [µg/mL],% Parasitemia suppression day 5 [4] [%],% Parasitemia suppression day 7 [4] [%],MST (mean survival time) [4] [days],cure (mice without parasitemia until day 28) [4],survival (animals survived on day 28/total) [4]
"C[C@@H]1CC[C@H]2[C@@H](C)C(=O)O[C@@H]3O[C@@]4(C)CC[C@@H]1[C@]32OO4 [ART, artemisinin, reference compound]",19,28.1,> 4.76,,,,,
"CCN(CC)CCCC(C)Nc1ccnc2cc(Cl)ccc12 (centres unmarked) [CQ, Chloroquine, reference compound]",60,853,> 4.76,100.00,100.00,28,2/5,5/5
"Cc1cc(Cl)nc(N2CCN(CCNc3ccnc4cc(Cl)ccc34)CC2)n1 [Compound 5a, 7-Chloro-N-(2-(4-(4-chloro-6-methylpyrimidin-2-yl)piperazin-1-yl)ethyl)quinolin-4-amine]",70,210,> 4.76,,,,,
"Cc1cc(Cl)nc(N2CCN(CCCNc3ccnc4cc(Cl)ccc34)CC2)n1 [Compound 5b, 7-Chloro-N-(3-(4-(4-chloro-6-methylpyrimidin-2-yl)piperazin-1-yl)propyl)quinolin-4-amine]",100,350,> 4.76,,,,,
"Clc1ccc2c(NCCCN3CCN(c4nccc(Cl)n4)CC3)ccnc2c1 [Compound 5c, 7-Chloro-N-(3-(4-(4-chloropyrimidin-2-yl)piperazin-1-yl)propyl)quinolin-4-amine]",62,230,> 4.76,,,,,
"Cc1cc(N2CCN(CCNc3ccnc4cc(Cl)ccc34)CC2)nc(Cl)n1 [Compound 6a, 7-Chloro-N-(2-(4-(2-chloro-6-methylpyrimidin-4-yl)piperazin-1-yl)ethyl)quinolin-4-amine]",79,500,> 4.76,,,,,
"Cc1cc(N2CCN(CCCNc3ccnc4cc(Cl)ccc34)CC2)nc(Cl)n1 [Compound 6b, 7-Chloro-N-(3-(4-(2-chloro-6-methylpyrimidin-4-yl)piperazin-1-yl)propyl)quinolin-4-amine]",66,200,> 4.76,,,,,
"Clc1ccc2c(NCCCN3CCN(c4ccnc(Cl)n4)CC3)ccnc2c1 [Compound 6c, 7-Chloro-N-(3-(4-(2-chloropyrimidin-4-yl)piperazin-1-yl)propyl)quinolin-4-amine]",73,420,> 4.76,,,,,
"Cc1cc(N2CCN(CCNc3ccnc4cc(Cl)ccc34)CC2)nc(N2CCCCC2)n1 [Compound 7a, 7-Chloro-N-(2-(4-(6-methyl-2-(piperidin-1-yl)pyrimidin-4-yl)piperazin-1-yl)ethyl) quinolin-4-amine]",32,40,> 4.76,,,,,
"Cc1cc(N2CCN(CCNc3ccnc4cc(Cl)ccc34)CC2)nc(N2CCOCC2)n1 [Compound 7b, 7-Chloro-N-(2-(4-(6-methyl-2-morpholinopyrimidin-4-yl)piperazin-1-yl)ethyl) quinolin-4-amine]",95,49,> 4.76,,,,,
"Cc1cc(N2CCN(CCNc3ccnc4cc(Cl)ccc34)CC2)nc(N2CCSCC2)n1 [Compound 7c, 7-Chloro-N-(2-(4-(6-methyl-2-thiomorpholinopyrimidin-4-yl)piperazin-1-yl)ethyl) quinolin-4-amine]",38,64,> 4.76,,,,,
"Cc1cc(N2CCN(CCNc3ccnc4cc(Cl)ccc34)CC2)nc(N2CCCC2)n1 [Compound 7d, 7-Chloro-N-(2-(4-(6-methyl-2-(pyrrolidin-1-yl)pyrimidin-4-yl)piperazin-1-yl)ethyl) quinolin-4-amine]",13,20,> 4.76,,,,,
